Source: ChEMBL document CHEMBL4342411, “Novel multitarget 5-arylidenehydantoins with arylpiperazinealkyl fragment: Pharmacological evaluation and investigation of cytotoxicity and metabolic stability” (Bioorg Med Chem, 2019)

Assays:
[1] = target: 5-hydroxytryptamine receptor 6 (Homo sapiens) (UniProt P50406); experiment: Displacement of [3H]-LSD from human recombinant 5-HT6 receptor expressed in CHO cells at 10^-7 M incubated for 60 mins by microbeta2 scintillation counter relative to control; type: cell-based
Procedure, shortened: (§1)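 Radioligand displacement from recombinant human receptor membranes, tested at two final concentrations (10^-6 and 10^-7 M), with scintillation counting. Results were expressed as percent inhibition of specific binding.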

[2] = target: 5-hydroxytryptamine receptor 7 (Homo sapiens, UniProt P34969); experiment: biochemical; type: cell-based, CHO;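 note: radioligand displacement of [3H]-LSD binding to recombinant human 5-HT7 receptor in CHO cells, 60 min incubation, read by scintillation counting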
[3] = target: 5-hydroxytryptamine receptor 2A (Homo sapiens) (UniProt P28223); settings: HEK293, at 0.1 µM
[4] = target: T1, 5-hydroxytryptamine receptor 1A (Homo sapiens, UniProt P08908); experiment: Displacement of [3H]-8-OH-DPAT from human recombinant 5-HT1A receptor expressed in HEK293 cells incubated for 60 mins by microbeta2 scintillation counter; type: cell-based
T1 sequence (P08908 whole entry): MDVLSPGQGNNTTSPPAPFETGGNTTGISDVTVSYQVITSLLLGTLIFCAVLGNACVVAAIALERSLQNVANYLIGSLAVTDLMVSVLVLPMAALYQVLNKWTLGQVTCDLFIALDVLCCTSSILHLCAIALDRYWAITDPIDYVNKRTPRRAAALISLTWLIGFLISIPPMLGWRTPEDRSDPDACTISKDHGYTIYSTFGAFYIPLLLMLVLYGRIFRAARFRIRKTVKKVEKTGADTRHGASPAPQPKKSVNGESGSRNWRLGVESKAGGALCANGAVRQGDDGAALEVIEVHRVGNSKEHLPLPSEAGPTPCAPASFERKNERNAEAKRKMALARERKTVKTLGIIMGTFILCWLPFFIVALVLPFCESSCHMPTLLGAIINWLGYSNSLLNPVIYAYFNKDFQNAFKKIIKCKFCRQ

[5] = target: 3',5'-cyclic-AMP phosphodiesterase 4B (Homo sapiens) (UniProt Q07343); experiment: Inhibition of human recombinant full length N-terminal GST-tagged PDE4B1 expressed in baculovirus infected Sf9 cells at 10^-5 M using cAMP as substrate incubated for 20 mins followed by substrate addition by luciferase assay relative to control
[6] = target: 5-hydroxytryptamine receptor 6 (Homo sapiens) (UniProt P50406); experiment: Displacement of [3H]-LSD from human recombinant 5-HT6 receptor expressed in CHO cells at 10^-6 M incubated for 60 mins by microbeta2 scintillation counter relative to control; type: cell-based; procedure, shortened: as §1
[7] = target: 5-hydroxytryptamine receptor 2A (Homo sapiens) (UniProt P28223); settings: HEK293, at 1 µM
in vitro = settings: CD1, mouse, microsomes
SW480 = experiment: Cytotoxicity against human SW480 cells assessed as growth inhibition measured after 72 hrs by MTT assay; type: functional, cell-based; settings: SW480, 72 h
Procedure, shortened: (§2)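 Cells were seeded at 1 × 10^4 per well: SW480 in MEM, PC3 in RPMI 1640, HaCaT in DMEM high glucose, each with 10% FBS. Compounds were added at 10–140 µM and incubated for 72 h. MTT was then added at 0.5 mg/mL in serum-free medium for 4 h at 37 °C. Formazan was dissolved in DMSO/isopropanol (1:1) and read at 570 nm. IC50 was given in µM; untreated cells served as control.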

HaCaT = experiment: Cytotoxicity against human HaCaT cells assessed as growth inhibition measured after 72 hrs by MTT assay; type: cell-based; procedure, shortened: as §2
PC-3 = experiment: Cytotoxicity against human PC3 cells assessed as growth inhibition measured after 72 hrs by MTT assay; type: functional, cell-based; settings: PC-3, 72 h; procedure, shortened: as §2

Chain of 3',5'-cyclic-AMP phosphodiesterase 4B (Homo sapiens) (Q07343 whole entry): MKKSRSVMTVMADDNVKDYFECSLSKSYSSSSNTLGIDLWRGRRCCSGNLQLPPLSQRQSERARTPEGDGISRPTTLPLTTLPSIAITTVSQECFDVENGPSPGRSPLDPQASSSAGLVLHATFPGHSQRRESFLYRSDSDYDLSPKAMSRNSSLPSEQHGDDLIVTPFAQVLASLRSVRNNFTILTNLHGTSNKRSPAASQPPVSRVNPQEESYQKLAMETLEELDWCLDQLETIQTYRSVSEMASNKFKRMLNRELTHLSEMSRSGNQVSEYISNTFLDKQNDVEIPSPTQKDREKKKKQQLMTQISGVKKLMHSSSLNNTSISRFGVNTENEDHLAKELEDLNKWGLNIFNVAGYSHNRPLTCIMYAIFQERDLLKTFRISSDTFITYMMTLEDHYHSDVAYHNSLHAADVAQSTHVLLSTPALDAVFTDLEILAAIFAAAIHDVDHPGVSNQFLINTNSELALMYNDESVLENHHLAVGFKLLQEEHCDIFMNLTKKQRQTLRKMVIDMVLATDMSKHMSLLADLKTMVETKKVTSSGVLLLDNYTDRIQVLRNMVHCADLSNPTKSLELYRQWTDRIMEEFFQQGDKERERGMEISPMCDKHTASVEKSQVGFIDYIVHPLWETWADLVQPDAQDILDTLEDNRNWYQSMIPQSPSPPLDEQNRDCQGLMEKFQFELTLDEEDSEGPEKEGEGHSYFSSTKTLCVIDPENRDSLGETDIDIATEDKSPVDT
Chain of 5-hydroxytryptamine receptor 7 (P34969 whole entry): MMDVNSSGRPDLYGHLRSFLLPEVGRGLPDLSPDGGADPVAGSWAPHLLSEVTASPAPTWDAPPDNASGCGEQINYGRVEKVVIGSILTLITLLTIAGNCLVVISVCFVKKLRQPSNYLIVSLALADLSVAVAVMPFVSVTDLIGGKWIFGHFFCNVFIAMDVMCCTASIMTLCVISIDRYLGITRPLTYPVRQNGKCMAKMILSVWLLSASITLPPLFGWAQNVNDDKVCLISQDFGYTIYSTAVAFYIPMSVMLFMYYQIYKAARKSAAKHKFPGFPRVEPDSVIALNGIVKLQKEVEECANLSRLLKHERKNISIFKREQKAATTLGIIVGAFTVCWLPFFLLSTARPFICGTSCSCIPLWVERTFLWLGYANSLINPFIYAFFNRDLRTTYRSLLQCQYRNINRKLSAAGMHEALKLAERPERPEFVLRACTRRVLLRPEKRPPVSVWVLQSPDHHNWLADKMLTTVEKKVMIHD
Chain of 5-hydroxytryptamine receptor 2A (Homo sapiens) (P28223 whole entry): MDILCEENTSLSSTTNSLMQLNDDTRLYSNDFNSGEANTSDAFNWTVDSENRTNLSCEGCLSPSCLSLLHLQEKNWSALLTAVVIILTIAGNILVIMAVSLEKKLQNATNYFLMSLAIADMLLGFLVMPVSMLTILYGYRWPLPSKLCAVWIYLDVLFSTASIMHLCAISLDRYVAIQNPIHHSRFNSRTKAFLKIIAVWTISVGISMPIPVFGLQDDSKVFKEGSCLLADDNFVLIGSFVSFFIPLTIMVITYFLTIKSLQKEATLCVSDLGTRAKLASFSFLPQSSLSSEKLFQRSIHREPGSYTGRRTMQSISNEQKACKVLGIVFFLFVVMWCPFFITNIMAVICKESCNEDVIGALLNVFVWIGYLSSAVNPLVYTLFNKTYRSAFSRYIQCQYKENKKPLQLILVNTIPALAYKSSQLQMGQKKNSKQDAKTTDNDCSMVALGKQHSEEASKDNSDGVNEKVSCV
Chain of 5-hydroxytryptamine receptor 6 (Homo sapiens) (P50406 whole entry): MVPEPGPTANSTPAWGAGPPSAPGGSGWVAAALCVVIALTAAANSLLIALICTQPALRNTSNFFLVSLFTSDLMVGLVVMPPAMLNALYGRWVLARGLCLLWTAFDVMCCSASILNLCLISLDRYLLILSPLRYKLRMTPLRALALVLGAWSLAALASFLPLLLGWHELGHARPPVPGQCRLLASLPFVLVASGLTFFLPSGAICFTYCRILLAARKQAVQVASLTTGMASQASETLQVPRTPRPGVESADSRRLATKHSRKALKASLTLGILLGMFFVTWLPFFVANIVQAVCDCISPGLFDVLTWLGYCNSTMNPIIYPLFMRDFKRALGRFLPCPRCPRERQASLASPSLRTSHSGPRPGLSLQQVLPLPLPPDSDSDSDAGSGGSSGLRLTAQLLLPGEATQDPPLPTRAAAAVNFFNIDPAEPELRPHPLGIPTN

inhibition [1] [%]	Ki [2] [µM]	inhibition [3] [%]	Ki [4] [µM]	inhibition [5] [%]	inhibition [6] [%]	inhibition [7] [%]	half-life (in vitro) [h]	Structure (SMILES)	IC50 (SW480) [µM]	IC50 (HaCaT) [µM]	IC50 (PC-3) [µM]
0	0.298	19	0.064	10	8	78	–	COc1ccc(/C=C2\NC(=O)N(CCCCN3CCN(c4ncccn4)CC3)C2=O)cc1OC1CCCC1	–	–	–
0	0.022	61	0.053	5	72	97	–	COc1ccc(/C=C2\NC(=O)N(CCCN3CCN(c4cccc(Cl)c4Cl)CC3)C2=O)cc1OC	–	–	–
–	–	–	–	–	–	–	1.41	CC(C)NCC(O)COc1cccc2ccccc12 (stereo unspecified) [PROPRANOLOL]	–	–	–
0	0.006	44	0.037	3	13	96	–	COc1ccc(/C=C2\NC(=O)N(CCCN3CCN(c4ccccc4OC)CC3)C2=O)cc1OC1CCCC1	–	–	–
0	0.042	25	0.013	9	0	83	–	COc1ccc(/C=C2\NC(=O)N(CCCN3CCN(c4ccccc4OC)CC3)C2=O)cc1OC	–	–	–
0	> 1	33	0.085	9	23	89	–	COc1ccc(/C=C2\NC(=O)N(CCCN3CCN(c4ncccn4)CC3)C2=O)cc1OC1CCCC1	–	–	–
–	–	–	–	–	–	–	–	COc1cccc2c1C(=O)c1c(O)c3c(c(O)c1C2=O)C[C@@](O)(C(=O)CO)C[C@@H]3O[C@H]1C[C@H](N)[C@H](O)[C@H](C)O1 [DOXORUBICIN]	0.29	0.235	0.59

Structure (SMILES)	inhibition [1] [%]	Ki [2] [µM]	inhibition [3] [%]	Ki [4] [µM]	inhibition [5] [%]	inhibition [6] [%]	inhibition [7] [%]	half-life (in vitro) [h]	IC50 (SW480) [µM]	IC50 (HaCaT) [µM]	IC50 (PC-3) [µM]
COc1ccc(/C=C2\NC(=O)N(CCCN3CCN(c4cccc(Cl)c4Cl)CC3)C2=O)cc1OC1CCCC1	0	0.38	27	> 1	3	70	96	–	–	–	–
